Drawing on ChEMBL document CHEMBL4665897, “α-Linolenic Acid-Valproic Acid Conjugates: Toward Single-Molecule Polypharmacology for Multiple Sclerosis” (ACS Med Chem Lett, 2020), this text covers Activity and inhibition for four compounds.

Calls of active or inactive are those of the source. The calls are words filed in the database; no cut-off is given here.

Assay [1] relates to Cerebellar granule neurone. The assay is described as follows: Neuroprotective activity against glutamate/glycine-induced excitotoxicity in rat primary Cerebellar granule neurone at 25 uM preincubated for 6 hrs measured after 24 hrs by MTT assay. Format: functional, tissue-based. The gist of the method:
(§1)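 Primary rat cerebellar granule neurons at 8 DIV pretreated 6 h with compound (5, 10, 25 μM), then 100 μM glutamate/10 μM glycine added for a further 24 h with compound present. Viability was read by MTT, expressed as % of control. Values are mean SE of at least four experiments, each in triplicate.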

Assay [2] addresses T1, Histone deacetylase (Homo sapiens) (UniProt Q13547+O15379+Q9UBN7+Q92769+Q9UQL6+Q8WUI4+Q9BY41+Q96DB2+P56524+Q9UKV0+Q969S8). The assay is described as follows: Inhibition of HDAC in human medulloblastoma (DAOY) cells assessed as increase in acetylated histone levels at 0.5 mM after 48 hrs by densitometric analysis. An outline of the steps: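 HDAC inhibition in human DAOY medulloblastoma cells was read as acetylated histone H3 by immunoblot densitometry. […] Values are mean SD of three independent experiments, Newman–Keuls after ANOVA versus vehicle.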

For assay [3], the system named is Olineu. Description: Induction in mouse Oli-neu cell differentiation to oligodendrocytes assessed as decrease in Olig2 expression at 5 uM after 48 hrs by Western blot analysis. In general terms: A western blot detects proteins with antibodies after separation by electrophoresis.
In assay [4] the test system is Olineu. Description: Induction in mouse Oli-neu cell differentiation to oligodendrocytes assessed as increase in filament length at 5 uM after 48 hrs. Format: functional. An outline of the steps:
(§2)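 Oli-Neu cells (immortalized mouse oligodendrocyte precursors) exposed to 5 μM compound for 48 h. Proliferation was scored by cell counting and differentiation by filament length. Values are % of control, mean SE of at least three experiments, one-way ANOVA with Bonferroni.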

The target of assay [5] is T1, Histone deacetylase (Homo sapiens). The assay is described as follows: Inhibition of HDAC in human medulloblastoma (DAOY) cells assessed as increase in acetylated histone levels at […] after 48 hrs by densitometric analysis.
For assay [6], the system named is Olineu. The assay is described as follows: Induction in mouse Oli-neu cell differentiation to oligodendrocytes assessed as increase in CNPase expression at 5 uM after 72 hrs by Western blot analysis. In kind it is functional. The gist of the method: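 Oli-Neu cells exposed to 5 μM compound; Olig2 was assessed at 48 h and CNPase at 72 h. Values are % of control, mean SE of at least three experiments, one-way ANOVA with Bonferroni.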

Assay [7] concerns N9 (Mus musculus). The assay is described as follows: Immunomodulatory activity in LPS treated mouse N9 microglial cells assessed as reduction in nitrite level at 0.5 uM preincubated for 6 hrs by Griess reagent assay. Particulars: time 24.0 hrs. (The Griess reaction detects nitrite, a stable product of nitric oxide.)
The subject of assay [8] is Cerebellar granule neurone. The assay is described as follows: Neuroprotective activity against glutamate/glycine-induced excitotoxicity in rat primary Cerebellar granule neurone at 10 uM preincubated for 6 hrs measured after 24 hrs by MTT assay. In kind it is functional, tissue-based. The gist of the method:
as §1

Assay [9] has as its system Olineu. Description: Induction in mouse Oli-neu cell differentiation to oligodendrocytes assessed as decrease in cell number at 5 uM after 48 hrs. In kind it is functional. An outline of the steps: as §2
Assay [10] relates to Cerebellar granule neurone. Description: Neuroprotective activity against glutamate/glycine-induced excitotoxicity in rat primary Cerebellar granule neurone at 5 uM preincubated for 6 hrs measured after 24 hrs by MTT assay. In kind it is functional, tissue-based. The gist of the method: as §1
For orientation: Tetrazolium dyes change colour on reduction, which living cells bring about.

The subject of assay [11] is N9 (Mus musculus). The assay is described as follows: Immunomodulatory activity in LPS treated mouse N9 microglial cells assessed as shift in M1 neurotoxic phenotype to M2 neuroprotective by measuring decrease in iNOS expression level at 0.5 uM preincubated for 6 hrs by western blot analysis.
Assay [12] concerns N9 (Mus musculus). The assay is described as follows: Immunomodulatory activity in LPS treated mouse N9 microglial cells assessed as shift in M1 neurotoxic phenotype to M2 neuroprotective by measuring TREM2 expression level at 0.5 uM preincubated for 6 hrs by western blot analysis.

`CC/C=C\C/C=C\C/C=C\CCCCCCCC(=O)O`: in assay [1], the outcome was inactive.

`CC/C=C\C/C=C\C/C=C\CCCCCCCC(=O)NCCNC(=O)C(CCC)CCC`: the inhibition result (in assay [2]; in assay [5]; with N9 (Mus musculus) [7]; in the assay with N9 (Mus musculus) [11]) was “Active” in each case. Further, the outcome in assay [1] was inactive. Besides, the outcome (in the assay on Olineu [3]; in the assay on Olineu [4]; with Olineu [6]; in assay [8]; in the assay on Olineu [9]; in assay [10]) was Active. In addition, the inhibition result in the assay on N9 (Mus musculus) [12] was “inactive”.

With `CC/C=C\C/C=C\C/C=C\CCCCCCCC(=O)NCCOC(=O)C(CCC)CCC`, the inhibition result (in [2]; in [5]; with N9 (Mus musculus) [7]; in the assay with N9 (Mus musculus) [11]) was “Active” throughout. For the same compound, in [1], the result was inactive. In addition, the outcome (in the assay with Olineu [3]; with Olineu [4]; in [8]; in the assay on Olineu [9]; in assay [10]) was Active. In addition, in the assay with N9 (Mus musculus) [12], the inhibition entry is “inactive”.

Consider `CCCC(CCC)C(=O)O`, for which the outcome in assay [1], in assay [8] and in assay [10] was inactive. For the same compound, the inhibition result in [5] was “Active”. For the same compound, the result in the assay with Olineu [6] and in the assay on Olineu [9] was Active.
